{"source": "ChEMBL document CHEMBL5149991", "about": "(J Med Chem, 2021)", "key": {"[1]": {"target": "Mu-type opioid receptor (Homo sapiens, UniProt P35372)", "sequence (P35372 whole entry)": "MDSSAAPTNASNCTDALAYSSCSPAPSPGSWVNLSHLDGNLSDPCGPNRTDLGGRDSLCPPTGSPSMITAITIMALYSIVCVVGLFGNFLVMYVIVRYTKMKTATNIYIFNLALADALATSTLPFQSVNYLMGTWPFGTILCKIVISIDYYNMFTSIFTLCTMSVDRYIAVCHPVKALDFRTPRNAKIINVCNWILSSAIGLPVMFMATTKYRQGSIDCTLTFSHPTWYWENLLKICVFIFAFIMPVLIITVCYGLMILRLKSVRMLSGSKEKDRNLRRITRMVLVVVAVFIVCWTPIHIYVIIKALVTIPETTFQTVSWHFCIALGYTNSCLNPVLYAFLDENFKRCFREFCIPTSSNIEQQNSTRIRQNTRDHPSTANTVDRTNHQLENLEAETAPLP", "test": "Displacement of [3H]diprenorphine from human mu-opioid receptor […] in HEK293T cell membrane incubated for 2 hrs by scintillation counting analysis", "format": "cell membranes", "procedure,_shortened": "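Transiently transfected HEK293T membranes in 50 mM Tris, pH 7.4. α2A: 10 μg/well, 0.5 nM [3H]RX821002, nonspecific with 10 μM RX821002. μOR: 6 μg/well, 0.3 nM [3H]diprenorphine, nonspecific with 10 μM naloxone. Ki from IC50 by Cheng–Prusoff.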"}, "[2]": {"target": "T1, Muscarinic acetylcholine receptor M5 (Homo sapiens, UniProt P08912)", "T1 sequence (P08912 whole entry)": "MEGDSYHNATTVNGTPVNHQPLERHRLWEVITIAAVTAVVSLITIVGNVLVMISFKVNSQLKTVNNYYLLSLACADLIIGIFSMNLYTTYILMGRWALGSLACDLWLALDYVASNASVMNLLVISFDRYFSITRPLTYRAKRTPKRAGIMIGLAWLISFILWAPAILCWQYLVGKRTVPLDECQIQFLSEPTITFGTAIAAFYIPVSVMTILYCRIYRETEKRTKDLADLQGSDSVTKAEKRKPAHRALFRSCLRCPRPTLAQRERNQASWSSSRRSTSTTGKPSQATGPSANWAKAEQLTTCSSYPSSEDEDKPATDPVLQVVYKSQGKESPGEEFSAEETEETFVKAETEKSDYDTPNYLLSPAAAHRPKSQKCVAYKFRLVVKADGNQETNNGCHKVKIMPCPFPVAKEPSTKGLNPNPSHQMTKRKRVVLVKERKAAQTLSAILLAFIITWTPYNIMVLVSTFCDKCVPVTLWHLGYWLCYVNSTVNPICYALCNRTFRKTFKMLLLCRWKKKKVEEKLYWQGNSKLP", "test": "Displacement of [3H]N-methylscopolamine from human muscarinic acetylcholine M5 receptor stably expressed in CHO cells by radioligand competition binding based analysis", "format": "cell-based", "procedure,_shortened": "(§1)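 Whole CHO cells stably expressing hM1–hM5, competed against [3H]N-methylscopolamine. Kd/applied concentrations in nM: M1 0.17/0.2, M2 0.10/0.2, M3 0.12/0.2, M4 0.052/0.1, M5 0.20/0.3.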"}, "[3]": {"target": "T2, D(4) dopamine receptor (Homo sapiens, UniProt P21917)", "T2 sequence (P21917 whole entry)": "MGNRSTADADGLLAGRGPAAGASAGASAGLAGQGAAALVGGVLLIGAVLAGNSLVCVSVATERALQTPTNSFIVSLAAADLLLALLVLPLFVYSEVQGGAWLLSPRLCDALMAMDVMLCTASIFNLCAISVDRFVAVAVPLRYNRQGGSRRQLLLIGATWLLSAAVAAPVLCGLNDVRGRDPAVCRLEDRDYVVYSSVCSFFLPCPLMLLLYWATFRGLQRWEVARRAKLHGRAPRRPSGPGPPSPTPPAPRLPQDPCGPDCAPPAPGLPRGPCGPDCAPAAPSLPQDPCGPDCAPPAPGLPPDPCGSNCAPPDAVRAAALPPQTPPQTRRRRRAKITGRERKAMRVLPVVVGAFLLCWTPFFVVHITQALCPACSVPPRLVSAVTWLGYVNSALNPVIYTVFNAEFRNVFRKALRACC", "test": "Displacement of [3H]N-methylspiperone from human D4.4 receptor stably expressed in HEK293T cells co-expressing ElucN-betaarr2 hD4.4R-ELuc incubated for 60 mins by scintillation counting analysis", "format": "cell-based"}, "[4]": {"target": "Beta-2 adrenergic receptor (Homo sapiens, UniProt P07550)", "sequence (P07550 whole entry)": "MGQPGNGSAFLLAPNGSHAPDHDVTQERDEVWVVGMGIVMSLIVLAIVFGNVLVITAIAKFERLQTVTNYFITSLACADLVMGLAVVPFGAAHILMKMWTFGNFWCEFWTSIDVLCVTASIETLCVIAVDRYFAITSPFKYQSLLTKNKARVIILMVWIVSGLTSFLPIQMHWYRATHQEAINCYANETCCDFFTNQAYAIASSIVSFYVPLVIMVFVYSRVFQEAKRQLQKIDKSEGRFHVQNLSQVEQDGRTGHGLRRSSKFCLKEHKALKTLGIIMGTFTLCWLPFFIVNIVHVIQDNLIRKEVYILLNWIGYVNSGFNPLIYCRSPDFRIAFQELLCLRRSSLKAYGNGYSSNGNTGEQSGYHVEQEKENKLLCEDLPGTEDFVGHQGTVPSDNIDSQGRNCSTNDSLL", "test": "Displacement of [3H]CGP12177 from human beta-2 adrenergic receptor […] in HEK293T cell membrane incubated for 2 hrs by scintillation counting analysis", "format": "cell membranes", "procedure,_shortened": "(§2)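 Membranes of transiently transfected HEK293T cells in 25 mM HEPES, 5 mM MgCl2, 1 mM EDTA, 0.01% BSA, pH 7.4. β1 at 2 μg/well, β2 at 4 μg/well, with 0.2 nM [3H]CGP12177. Nonspecific binding with 10 μM CGP12177. IC50 converted to Ki by Cheng–Prusoff.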"}, "[5]": {"target": "Beta-1 adrenergic receptor (Homo sapiens, UniProt P08588)", "sequence (P08588 whole entry)": "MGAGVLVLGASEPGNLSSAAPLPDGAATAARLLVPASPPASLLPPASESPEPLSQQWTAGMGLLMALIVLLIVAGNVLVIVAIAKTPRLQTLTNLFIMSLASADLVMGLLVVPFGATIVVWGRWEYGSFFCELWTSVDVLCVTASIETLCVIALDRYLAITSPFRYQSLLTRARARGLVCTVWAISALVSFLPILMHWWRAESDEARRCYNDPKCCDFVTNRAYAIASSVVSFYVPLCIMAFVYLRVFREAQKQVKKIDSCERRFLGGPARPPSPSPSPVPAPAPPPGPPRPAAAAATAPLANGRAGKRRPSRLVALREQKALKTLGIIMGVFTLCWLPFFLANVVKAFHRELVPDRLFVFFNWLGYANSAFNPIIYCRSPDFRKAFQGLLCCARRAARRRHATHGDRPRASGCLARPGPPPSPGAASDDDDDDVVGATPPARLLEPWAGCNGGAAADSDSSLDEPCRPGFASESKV", "test": "Displacement of [3H]CGP12177 from human beta-1 adrenergic receptor […] in HEK293T cell membrane incubated for 2 hrs by scintillation counting analysis", "format": "cell membranes", "procedure,_shortened": "as §2"}, "[6]": {"target": "Histamine H2 receptor (Cavia porcellus, UniProt P47747)", "sequence (P47747 whole entry)": "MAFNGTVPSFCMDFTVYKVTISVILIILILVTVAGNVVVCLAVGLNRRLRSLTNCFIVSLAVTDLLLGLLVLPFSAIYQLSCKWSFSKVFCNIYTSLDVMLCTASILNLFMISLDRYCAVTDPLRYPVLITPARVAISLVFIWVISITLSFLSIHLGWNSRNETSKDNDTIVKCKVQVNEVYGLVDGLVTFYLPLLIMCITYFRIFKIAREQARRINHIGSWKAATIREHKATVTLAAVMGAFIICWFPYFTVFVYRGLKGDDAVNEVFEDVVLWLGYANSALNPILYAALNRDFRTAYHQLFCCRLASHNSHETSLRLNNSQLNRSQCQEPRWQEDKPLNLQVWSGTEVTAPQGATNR", "test": "Agonist activity at guinea pig histamine H2 receptor stably transfected in HEK293T cells co-expressing NlucN-mGs/gpH2R-NlucC by mini-G protein recruitment assay", "format": "functional, cell-based"}, "[7]": {"target": "T3, Muscarinic acetylcholine receptor M2 (Homo sapiens, UniProt P08172)", "T3 sequence (P08172 whole entry)": "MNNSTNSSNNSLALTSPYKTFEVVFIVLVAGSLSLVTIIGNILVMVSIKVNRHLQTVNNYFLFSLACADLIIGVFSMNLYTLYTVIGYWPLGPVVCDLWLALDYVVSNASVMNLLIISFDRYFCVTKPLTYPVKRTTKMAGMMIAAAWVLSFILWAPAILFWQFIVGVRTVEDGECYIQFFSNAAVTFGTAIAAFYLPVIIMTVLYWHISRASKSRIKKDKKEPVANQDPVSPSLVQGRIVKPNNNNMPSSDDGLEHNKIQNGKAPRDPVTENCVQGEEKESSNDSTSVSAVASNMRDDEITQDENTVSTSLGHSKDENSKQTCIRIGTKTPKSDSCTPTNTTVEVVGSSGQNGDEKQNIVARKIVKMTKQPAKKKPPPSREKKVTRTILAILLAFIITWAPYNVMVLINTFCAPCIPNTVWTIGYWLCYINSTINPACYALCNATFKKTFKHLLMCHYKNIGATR", "test": "Displacement of [3H]N-methylscopolamine from human muscarinic acetylcholine M2 receptor stably expressed in CHO cells by radioligand competition binding based analysis", "format": "cell-based", "procedure,_shortened": "as §1"}, "[8]": {"target": "T4, Alpha-1A adrenergic receptor (Homo sapiens, UniProt P35348)", "T4 sequence (P35348 whole entry)": "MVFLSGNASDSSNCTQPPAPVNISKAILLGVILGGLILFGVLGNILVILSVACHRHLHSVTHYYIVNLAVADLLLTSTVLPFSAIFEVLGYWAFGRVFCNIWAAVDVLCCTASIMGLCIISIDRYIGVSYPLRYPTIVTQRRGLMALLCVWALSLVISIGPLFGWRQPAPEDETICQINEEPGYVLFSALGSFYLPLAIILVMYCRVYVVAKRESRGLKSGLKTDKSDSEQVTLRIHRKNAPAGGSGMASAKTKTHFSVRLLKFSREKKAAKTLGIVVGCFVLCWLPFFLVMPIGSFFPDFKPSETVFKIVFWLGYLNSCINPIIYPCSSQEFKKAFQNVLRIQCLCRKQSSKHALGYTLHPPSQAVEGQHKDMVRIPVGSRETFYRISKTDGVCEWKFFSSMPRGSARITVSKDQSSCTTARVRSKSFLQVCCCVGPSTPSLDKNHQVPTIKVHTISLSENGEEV", "test": "Displacement of [3H]prazosin from human alpha-1A adrenergic receptor stably expressed in HEK293T cell membrane incubated for 2 hrs by scintillation counting analysis", "format": "cell membranes"}}}
{"smiles": "C[C@@H](NC(=O)/N=C(\\N)NCCCc1ncn[nH]1)c1ccccc1", "values": [{"measurement": "Kd", "setting": "[1]", "value": 0.09, "unit": "nM"}, {"measurement": "pKi", "setting": "[1]", "value": 4.76}, {"measurement": "Kd", "setting": "[2]", "value": 0.2, "unit": "nM"}, {"measurement": "pKi", "setting": "[2]", "value": "< 5"}, {"measurement": "Kd", "setting": "[3]", "value": 0.078, "unit": "nM"}, {"measurement": "pKi", "setting": "[3]", "value": 5.18}, {"measurement": "Kd", "setting": "[4]", "value": 0.07, "unit": "nM"}, {"measurement": "pKi", "setting": "[4]", "value": 4.45}, {"measurement": "Kd", "setting": "[5]", "value": 0.075, "unit": "nM"}, {"measurement": "pKi", "setting": "[5]", "value": 4.31}, {"measurement": "EC50", "setting": "[6]", "value": 16.2, "unit": "nM"}, {"measurement": "Kd", "setting": "[7]", "value": 0.1, "unit": "nM"}, {"measurement": "Ki", "setting": "[7]", "value": "> 10000", "unit": "nM"}, {"measurement": "Kd", "setting": "[8]", "value": 0.25, "unit": "nM"}, {"measurement": "pKi", "setting": "[8]", "value": 5.72}]}
{"smiles": "CCCCCNC(=O)/N=C(\\N)NCCCc1nnc(N)s1.O=C(O)C(F)(F)F.O=C(O)C(F)(F)F", "values": [{"measurement": "Kd", "setting": "[1]", "value": 0.09, "unit": "nM"}, {"measurement": "pKi", "setting": "[1]", "value": 5.47}, {"measurement": "Kd", "setting": "[2]", "value": 0.2, "unit": "nM"}, {"measurement": "pKi", "setting": "[2]", "value": "> 5"}, {"measurement": "Kd", "setting": "[3]", "value": 0.078, "unit": "nM"}, {"measurement": "pKi", "setting": "[3]", "value": 5.65}, {"measurement": "Kd", "setting": "[4]", "value": 0.07, "unit": "nM"}, {"measurement": "pKi", "setting": "[4]", "value": 4.2}, {"measurement": "Kd", "setting": "[5]", "value": 0.075, "unit": "nM"}, {"measurement": "pKi", "setting": "[5]", "value": "< 4"}, {"measurement": "EC50", "setting": "[6]", "value": 4.37, "unit": "nM"}, {"measurement": "Kd", "setting": "[7]", "value": 0.1, "unit": "nM"}, {"measurement": "Kd", "setting": "[8]", "value": 0.25, "unit": "nM"}, {"measurement": "pKi", "setting": "[8]", "value": 5.45}]}
{"smiles": "N/C(=N\\C(=O)NCc1ccccc1)NCCCc1nnc(N)s1", "values": [{"measurement": "Kd", "setting": "[1]", "value": 0.09, "unit": "nM"}, {"measurement": "pKi", "setting": "[1]", "value": 5.4}, {"measurement": "Kd", "setting": "[2]", "value": 0.2, "unit": "nM"}, {"measurement": "pKi", "setting": "[2]", "value": "> 5"}, {"measurement": "Kd", "setting": "[3]", "value": 0.078, "unit": "nM"}, {"measurement": "pKi", "setting": "[3]", "value": 6.17}, {"measurement": "Kd", "setting": "[4]", "value": 0.07, "unit": "nM"}, {"measurement": "pKi", "setting": "[4]", "value": 4.4}, {"measurement": "Kd", "setting": "[5]", "value": 0.075, "unit": "nM"}, {"measurement": "pKi", "setting": "[5]", "value": "< 4"}, {"measurement": "EC50", "setting": "[6]", "value": 2.19, "unit": "nM"}, {"measurement": "Kd", "setting": "[7]", "value": 0.1, "unit": "nM"}, {"measurement": "Kd", "setting": "[8]", "value": 0.25, "unit": "nM"}, {"measurement": "pKi", "setting": "[8]", "value": 6.07}]}
{"smiles": "CCCCCNC(=O)/N=C(\\N)NCCCc1sc(N)nc1C", "values": [{"measurement": "Kd", "setting": "[1]", "value": 0.09, "unit": "nM"}, {"measurement": "pKi", "setting": "[1]", "value": 5.99}, {"measurement": "Kd", "setting": "[2]", "value": 0.2, "unit": "nM"}, {"measurement": "pKi", "setting": "[2]", "value": "> 5"}, {"measurement": "Kd", "setting": "[3]", "value": 0.078, "unit": "nM"}, {"measurement": "pKi", "setting": "[3]", "value": 6.96}, {"measurement": "Kd", "setting": "[4]", "value": 0.07, "unit": "nM"}, {"measurement": "pKi", "setting": "[4]", "value": 4.93}, {"measurement": "Kd", "setting": "[5]", "value": 0.075, "unit": "nM"}, {"measurement": "pKi", "setting": "[5]", "value": 4.66}, {"measurement": "Kd", "setting": "[7]", "value": 0.1, "unit": "nM"}, {"measurement": "Ki", "setting": "[7]", "value": "> 10000", "unit": "nM"}, {"measurement": "Kd", "setting": "[8]", "value": 0.25, "unit": "nM"}, {"measurement": "pKi", "setting": "[8]", "value": 5.69}]}
